From ChEMBL document CHEMBL3580644, “Synthesis of piperlongumine analogues and discovery of nuclear factor erythroid 2-related factor 2 (Nrf2) activators as potential neuroprotective agents” (J Med Chem, 2015)
Activity calls are given as the source filed them. The calls are words filed in the database; no cut-off is given here.

Assays:
[1] = molecular target: T1, Nuclear factor erythroid 2-related factor 2 (Rattus norvegicus) (UniProt O54968); experiment: Induction of Nrf2-mediated antioxidant genes expression in rat PC12 cells assessed as increase in TrxR1 protein expression at 10 and 20 uM incubated for 20 hrs by Western blotting method; assay type: cell-based; details: PC-12
T1 sequence (whole entry): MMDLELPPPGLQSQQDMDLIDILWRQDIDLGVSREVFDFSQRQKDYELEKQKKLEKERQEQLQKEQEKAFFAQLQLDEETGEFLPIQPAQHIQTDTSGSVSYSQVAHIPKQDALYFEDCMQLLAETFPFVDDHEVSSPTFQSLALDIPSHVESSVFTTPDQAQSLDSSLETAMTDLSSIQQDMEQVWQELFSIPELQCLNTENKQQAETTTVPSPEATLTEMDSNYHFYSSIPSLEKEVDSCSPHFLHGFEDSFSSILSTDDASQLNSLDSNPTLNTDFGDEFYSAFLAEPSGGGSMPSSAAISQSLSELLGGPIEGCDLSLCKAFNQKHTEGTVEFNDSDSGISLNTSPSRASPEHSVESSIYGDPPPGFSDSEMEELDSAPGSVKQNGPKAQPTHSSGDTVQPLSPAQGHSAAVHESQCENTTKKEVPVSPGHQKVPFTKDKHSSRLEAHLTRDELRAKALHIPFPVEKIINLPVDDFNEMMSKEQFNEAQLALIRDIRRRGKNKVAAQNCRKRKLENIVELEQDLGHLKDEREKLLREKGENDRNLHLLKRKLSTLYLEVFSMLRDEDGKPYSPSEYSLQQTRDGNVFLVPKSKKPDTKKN

PC-12 [2] = experiment: Induction of antioxidant genes expression in rat PC12 cells assessed as increase in TrxR1 mRNA level at 20 uM incubated for 6 hrs by qRT-PCR method; assay type: functional, cell-based
Summary of the method: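 PC12 cells (1×10^6 per 60-mm dish) seeded 1 day, then exposed to 20 μM compound for 0, 3, 6 and 12 h. Total RNA isolated and quantified by 260/280 absorbance. Transcripts measured by qRT-PCR, normalized to GAPDH internal control, compared against 0 h control. Means ± SD of three independent experiments.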

PC-12 [3] = experiment: Induction of antioxidant genes expression in rat PC12 cells assessed as increase in TrxR1 mRNA level at 20 uM incubated for 12 hrs by qRT-PCR method; assay type: functional, cell-based
Summary of the method: (§1)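 PC12 cells, 1×10^6 per 60-mm dish, 1 day, then 20 μM compound for 0, 3, 6 and 12 h; total RNA isolated, quantified by 260/280 absorbance; mRNA by real-time RT-PCR normalized to GAPDH; mean ± SD of three independent experiments versus 0 h.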

[4] = molecular target: T1, Nuclear factor erythroid 2-related factor 2 (Rattus norvegicus); experiment: Induction of Nrf2 nuclear translocation in rat PC12 cells at 20 uM incubated for 2 to 8 hrs by Western blotting method; assay type: cell-based; details: PC-12
Summary of the method: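 PC12 cells (1×10^6) in 60-mm dishes, 24 h, then 20 μM compound for 0, 2, 4 and 8 h; nuclear, cytosolic and whole-cell extracts prepared; Nrf2 detected by Western blot.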

[5] = Antioxidant activity assessed as DPPH radical scavenging activity at 20 uM incubated for 30 mins by spectrophotometry; assay type: physicochemical; details: 0.5 h
PC-12 [6] = experiment: Cytoprotection activity against 6-OHDA-induced apoptosis in rat PC12 cells assessed as reduction in caspase-3 activation at 10 and 20 uM pre-incubated for 24 hrs before 6-OHDA exposure for 24 hrs by colorimetric assay; assay type: functional, cell-based
Summary of the method: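 Lysed in RIPA buffer (pH 7.5), protein by Bradford; caspase-3 measured colorimetrically with Ac-DEVD-pNA substrate, expressed as % of control; mean ± SD, three independent experiments.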

[7] = molecular target: T1, Nuclear factor erythroid 2-related factor 2 (Rattus norvegicus); experiment: Induction of Nrf2-mediated antioxidant genes expression in rat PC12 cells assessed as increase in HO1 protein expression at 10 and 20 uM incubated for 20 hrs by Western blotting method; assay type: cell-based; details: PC-12
PC-12 [8] = experiment: Cytoprotection activity against H2O2-induced cytotoxicity in rat PC12 cells assessed as cell viability at 10 and 20 uM pre-incubated for 24 hrs before H2O2 exposure for 12 hrs by LDH release assay; assay type: functional, cell-based
PC-12 [9] = experiment: Induction of antioxidant defense system in rat PC12 cells assessed as increase in TrxR activity level incubated for 24 hrs by Escherichia coli Trx based assay; assay type: functional, cell-based
Summary of the method: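 Cellular TrxR activity: extract with 20 μg protein incubated 30 min at 37 °C in 100 mM Tris-HCl pH 7.4 containing 0.3 mM insulin, 660 μM NADPH, 3 mM EDTA, 4 μM E. coli Trx; stopped with 1 mM DTNB in 6 M guanidine-HCl pH 8.0; A412 minus Trx-free blank; % of DMSO control.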

PC-12 [10] = experiment: Induction of antioxidant genes expression in rat PC12 cells assessed as increase in GCLC mRNA level at 20 uM incubated for 6 hrs by qRT-PCR method; assay type: functional, cell-based; summary of the method: as §1
PC-12 [11] = experiment: Induction of antioxidant genes expression in rat PC12 cells assessed as increase in HO1 mRNA level at 20 uM incubated for 6 hrs by qRT-PCR method; assay type: functional, cell-based; summary of the method: as §1
PC-12 [12] = experiment: Cytoprotection activity against H2O2-induced oxidative stress in rat PC12 cells assessed as reduction in ROS generation at 10 and 20 uM pre-incubated for 24 hrs before H2O2 exposure for 5 hrs by DCFH-DA dye based fluorescent microscopy; assay type: functional, cell-based
PC-12 [13] = experiment: Induction of antioxidant defense system in rat PC12 cells assessed as increase in Trx activity level incubated for 24 hrs by recombinant rat TrxR1 based assay; assay type: functional, cell-based
Summary of the method: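 Cellular Trx activity: extract with 20 μg protein incubated 30 min at 37 °C in 100 mM Tris-HCl pH 7.4 with 0.3 mM insulin, 660 μM NADPH, 3 mM EDTA, 60 nM recombinant rat TrxR1; stopped with 1 mM DTNB in 6 M guanidine-HCl pH 8.0; A412 minus TrxR-free blank; % of DMSO control.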

[14] = Cytoprotection activity against H2O2-induced cytotoxicity in rat PC12 cells assessed as increase in cell viability at 20 uM pre-incubated for 24 hrs before H2O2 exposure for 12 hrs by MTT assay; assay type: functional, PC-12
PC-12 [15] = experiment: Induction of antioxidant genes expression in rat PC12 cells assessed as increase in Trx1 mRNA level at 20 uM incubated for 6 hrs by qRT-PCR method; assay type: functional, cell-based; summary of the method: as §1
[16] = Cytotoxicity against human L02 cells assessed as reduction in cell viability at 20 uM to 100 uM incubated for 24 hrs by MTT assay; assay type: cell-based; details: l02, 24 h
PC-12 [17] = experiment: Cytoprotection activity against 6-OHDA-induced cytotoxicity in rat PC12 cells assessed as cell viability at 10 and 20 uM pre-incubated for 24 hrs before 6-OHDA exposure for 12 hrs in presence of non-trageting shRNA by MTT assay; assay type: functional, cell-based
PC-12 [18] = experiment: Induction of antioxidant genes expression in rat PC12 cells assessed as increase in Trx1 mRNA level at 20 uM incubated for 12 hrs by qRT-PCR method; assay type: functional, cell-based; summary of the method: as §1
PC-12 [19] = experiment: Cytoprotection activity against 6-OHDA-induced cytotoxicity in rat PC12 cells assessed as cell viability at 10 and 20 uM pre-incubated for 24 hrs before 6-OHDA exposure for 12 hrs in presence of shNrf2 by MTT assay; assay type: functional, cell-based
[20] = Cytoprotection activity against 6-OHDA-induced cytotoxicity in rat PC12 cells assessed as cell viability at 10 and 20 uM pre-incubated for 24 hrs before 6-OHDA exposure for 12 hrs by MTT assay; assay type: functional, PC-12

Activity [1] | Activity [4] | Activity [5] | Activity [7] | Structure (SMILES) | Activity (PC-12 [2]) | Activity (PC-12 [3]) | Activity (PC-12 [6]) | Activity (PC-12 [8]) | Activity (PC-12 [9]) | Activity (PC-12 [10]) | Activity (PC-12 [11]) | Activity (PC-12 [12]) | Activity (PC-12 [13]) | Activity [14] [%] | Activity (PC-12 [15]) | Activity [16] | Activity (PC-12 [17]) | Activity (PC-12 [18]) | Activity (PC-12 [19]) | Activity [20] [%]
Active | Active | Not Active | Active | COc1cc(/C=C/C(=O)N2CCCCC2=O)cc(OC)c1OC | Active | Active | Dose-dependent effect | Active | Active | Active | Active | Dose-dependent effect | Active | 75 | Active | Non-toxic | Active | Active | inactive | 75
Active | Active | Not Active | Active | COc1ccc(/C=C/C(=O)N2CCCC2=O)cc1 | Active | Active | Dose-dependent effect | Active | Active | Active | Active | Dose-dependent effect | Active | 80 | Active | Non-toxic | Active | Active | inactive | 75
